Screens as filed in PubChem BioAssay.
CHO parental Ca = counter-screen: ATP calcium response change in parental CHO cells. parental CHO-K1, ATP-induced calcium, Fluo-8 fluorescence. inhibition, % at 5.6 µM. 330,000 tested, 0.63% active. AID 463079;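 active means inhibition above that plate's mean sample inhibition plus 3 SD, cut at about 26% in these data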
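Assay system – parental CHO cells · Reagent – ATP stimulus · Detection – intracellular calcium via Fluo-8 no-wash fluorescent dye · Evaluation – percent inhibition of ATP-evoked calcium rise, normalized to controls · Controls – ATP wells versus no-ATP DMSO wells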
TAAR1 antagonist = antagonists of human TAAR1. CHO RD-HGA16 TAAR1, Fluo-8 calcium fluorescence, antagonist. inhibition, % at 3 µM. Q96RJ0. 360,000 tested, 1.5% active;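 active means inhibition above a per-plate cutoff, the mean inhibition of test compounds on that plate plus 3 SD, cut at about 49% in these data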
Target sequence (Q96RJ0 whole entry, looked up): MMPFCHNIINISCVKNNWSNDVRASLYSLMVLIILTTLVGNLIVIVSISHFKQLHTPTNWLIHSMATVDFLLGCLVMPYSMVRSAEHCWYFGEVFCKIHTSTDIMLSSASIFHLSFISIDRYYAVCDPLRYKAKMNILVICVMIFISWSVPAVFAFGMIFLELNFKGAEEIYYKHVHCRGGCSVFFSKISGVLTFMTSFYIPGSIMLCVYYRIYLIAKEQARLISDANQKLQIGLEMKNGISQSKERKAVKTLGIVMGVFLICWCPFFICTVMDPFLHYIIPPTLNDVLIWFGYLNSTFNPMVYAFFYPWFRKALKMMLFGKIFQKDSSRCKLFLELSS
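Test system – hTAAR1-expressing CHO RD-HGA16 cells, Gα16-coupled · Reagent – β-PEA at EC80 concentration, post-compound challenge · Compound dosing – 3 µM, single point · Timing – 140 s kinetic read after compound, 140 s after agonist · Detection – Fluo-8 intracellular calcium dye fluorescence, real-time kinetic reads · Control set – DMSO and EC80 PEA controls · Repeats – n of 1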
OX1R antag-1 = OX1R (human) antagonism | O43613 | OX1R-expressing cells, FRET antagonist read-out | inhibition, % at 6.6 µM | 330,000 tested, 1.8% active; in the data active means inhibition mostly above about 38%, no sharp cut-off; inactive means mostly below about 40%
GPR7 antag = antagonists of human GPR7 (neuropeptides B/W receptor 1) | P48145 | GPR7-expressing cells, fluorescence antagonist assay | inhibition, % at 4.4 µM | 290,000 tested, 1.1% active | AID 1861; in the data active means inhibition above about 16%, passing the limit was not always enough;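 further: cells stimulated with the agonist NPW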
Target sequence (P48145 whole entry, looked up): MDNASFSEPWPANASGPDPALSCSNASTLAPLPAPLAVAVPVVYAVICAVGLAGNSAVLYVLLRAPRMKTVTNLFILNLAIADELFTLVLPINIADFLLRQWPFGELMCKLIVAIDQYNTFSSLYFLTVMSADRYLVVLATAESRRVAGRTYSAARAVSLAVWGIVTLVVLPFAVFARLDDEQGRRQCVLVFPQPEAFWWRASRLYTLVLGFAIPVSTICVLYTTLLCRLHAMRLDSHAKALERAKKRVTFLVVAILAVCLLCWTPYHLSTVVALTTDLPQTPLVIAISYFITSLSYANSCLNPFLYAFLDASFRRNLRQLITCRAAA
OX1R antag-2 = blocks the human orexin 1 receptor; O43613; CHO/OX1R cells, Fluo-8 calcium fluorescence, orexin A; inhibition, % at 5 µM; 330,000 tested, 0.43% active; AID 434989;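 active means inhibition above its plate's threshold, mean inhibition of all tested compounds on the plate plus 3 SD, cut at about 37% in these data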
TAAR1 ag = human TAAR1 agonism | AID 624467 | CHO RD-HGA16 TAAR1, Fluo-8 calcium fluorescence; vehicle wells 0%, saturating PEA agonist 100% | 360,000 tested, 0.99% active | activation, % at 3 µM | Q96RJ0;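 active means activation above the mean activation of all test compounds in the run plus 3 SD, cut at about 38% in these data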
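System: CHO-derived RD-HGA16 cells with stable Gα16 and human TAAR1 / Times: 17-24 h plating, Fluo-8 75 min 37 °C, 30 min RT / Technique: calcium-sensitive Fluo-8 signal, excitation 470-495, emission 515-575 nm / Measure: % activation relative to PEA EC100 response / Benchmarks: DMSO and PEA EC100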
OX1R HTRF confirm = confirmation of human orexin 1 receptor antagonists, HTRF format; shares compounds with OX1R antag-1; OX1R-expressing cells, HTRF antagonist assay; inhibition, % at 6.6 µM; 1,800 tested, 49% active; AID 492964; in the data active means inhibition above about 55%;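 further: CHO cells expressing OX1R stimulated with orexin A at about EC80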
CHO-K1 HTRF = counter-screen for OX1R antagonists: effect in parental CHO-K1 cells. inhibition, % at 6.6 µM. shares compounds with OX1R antag-1. AID 493232. 1,800 tested, 48% active. HTRF counterscreen; in the data active means inhibition above about 17%
Numbers stand for hits; - = inactive; . = not tested or not shown. Most compounds without a hit are left out; they make up all but 4.5% or so of the library.

SMILES	CHO parental Ca	TAAR1 antagonist	OX1R antag-1	GPR7 antag	OX1R antag-2	TAAR1 ag	OX1R HTRF confirm	CHO-K1 HTRF
CCCn1c(=O)c(C(=O)Nc2ccccc2N)c(O)c2ccccc21	.	-	.	.	.	-	.	.
N=C1/C(=C/c2coc3ccccc3c2=O)C(=O)N=C2SC(c3ccco3)=NN12	-	.	-	-	-	.	.	.
CC1(c2cccc(Br)c2)NC(=O)N(CC(=O)N2CCc3ccccc32)C1=O (stereo not drawn)	-	-	-	.	-	-	.	.
O=C(CCS(=O)(=O)c1cccc2nsnc12)N1CCN(C(=O)c2ccco2)CC1	-	-	91	-	-	-	-	53
Cc1cc(Br)ccc1NC(=O)CN(C)C(=O)C1=COCCO1	-	-	-	.	-	-	.	.
CCCC(=O)OCCNc1cc(Sc2nccn2C)c2nonc2c1[N+](=O)[O-]	-	-	91	-	-	-	72	60
Nc1nc2ccccc2n1/N=C/c1ccc([N+](=O)[O-])s1	-	-	78	-	-	-	-	27
CCn1cnc2cc(NC(=O)c3ccco3)ccc21	-	-	-	-	-	-	.	.
NC(=O)CSc1ncc(-c2ccc([N+](=O)[O-])cc2)[nH]1	-	-	80	-	-	-	-	33
Cc1sc2ncnc(N3CCC(C(=O)NNC(=O)c4ccccc4Cl)CC3)c2c1C	-	-	-	-	-	-	.	.
COc1cccc(-c2nn(C)c3sc(C(=O)N4CCN(c5ccccn5)CC4)cc23)c1	-	.	78	-	-	.	-	-
CC(C)C(NS(=O)(=O)c1cccc2nsnc12)C(=O)N1CCCCC1 (stereo not drawn)	-	-	-	-	-	-	.	.
COC(=O)C1=C(C)N(C)C(=NCc2cc(OC)c(OC)c(OC)c2)NC1c1cccc(C(F)(F)F)c1 (stereo not drawn)	.	-	.	.	.	-	.	.
CCC(=O)N(C1=C(NC)C(=O)c2ccccc2C1=O)C(C)C	-	-	80	-	-	-	66	64
Cc1nnsc1S(=O)c1ccc(Cl)cc1 (stereo not drawn)	-	-	-	-	-	-	.	.
CCCn1c(/C=C/c2cc[n+](C)cc2)nc2ccccc21	-	-	78	-	-	-	-	47
CCOC(=O)C1=C(C(=O)OCC)C2N(Cc3ccc(C#N)cc3)c3ccccc3[C@@]23C[C@@H](C(=O)OC)N(S(=O)(=O)c2ccc(C#N)cc2)C3=N1 (stereo partly drawn)	.	-	.	.	.	-	.	.
CCOC(=O)c1cc2c(=O)n3ccccc3nc2n(CC(C)C)c1=NC(=O)c1ccco1	-	-	117	-	-	-	-	40
CN1CCc2cc3c(c4c2[C@H]1[C@H](O)c1ccccc1-4)OCO3	-	-	119	-	-	-	66	35
C/C(=N/NC(=O)CN1CCN(Cc2ccccc2)CC1)c1ccc([N+](=O)[O-])cc1	-	-	77	-	-	-	-	29
CCOc1ccc(NC(=O)CN(C)C(=O)c2cc(-c3cccs3)nn2-c2ccccc2)cc1OCC	-	-	-	.	-	-	.	.
CC(=O)N1CCN(c2ccc(C(N)=O)cc2[N+](=O)[O-])CC1	-	-	81	-	-	-	-	30
OCCNc1nc(NCc2ccccc2)c2ccccc2n1	-	-	-	-	-	-	.	.
COCCN(C(=O)COC(=O)C12CC3CC(CC(C3)C1)C2)c1c(N)n(Cc2ccccc2)c(=O)[nH]c1=O	.	-	.	.	.	-	.	.
Cc1cc(C)cc(NC(=O)c2cccc(N3C(=O)C4C5C=CC(C5)C4C3=O)c2)c1 (stereo not drawn)	.	-	.	-	.	-	.	.
SMILES	CHO parental Ca	TAAR1 antagonist	OX1R antag-1	GPR7 antag	OX1R antag-2	TAAR1 ag	OX1R HTRF confirm	CHO-K1 HTRF
CSC[C@H]1CN(c2ccc(Br)cc2)C(=O)[C@@H]1CC(=O)Nc1ccccc1	.	-	.	.	.	-	.	.
Cc1nccn1-c1ccc(NC(=O)[C@@H](Cc2ccccc2)NC(=O)[C@H]2O[C@@H](n3ccc(=O)[nH]c3=O)[C@H](O)[C@@H]2O)cc1	.	-	.	.	.	-	.	.
CCOC(=O)c1cc2c(=O)n3ccccc3nc2n(CCOC)c1=NC(=O)c1ccncc1	-	-	80	-	-	-	58	52
COc1ccc2nc(Nc3nc(C)c(C(C)=O)s3)sc2c1	-	-	81	-	-	-	-	-
c1ccc(N2CCN(c3ncnc4c3oc3ccccc34)CC2)cc1	-	49	90	-	-	-	65	-
CCN(CC)S(=O)(=O)c1ccc2[nH]cc(C(=O)NCCN3CCCCCC3)c(=O)c2c1	-	-	-	-	-	-	.	.
Cc1ccc(OCCSc2nc3ncnc(N)c3[nH]2)cc1	-	-	99	-	-	-	-	-
Cc1ccc(S(=O)(=O)NC(C(=O)Oc2ccc3c(C)c(Cl)c(=O)oc3c2)c2ccccc2)cc1 (stereo not drawn)	-	-	-	-	-	-	.	.
CCOc1ccc(C(CC(=O)O)NC(=O)C2c3ccccc3Oc3ccccc32)cc1 (stereo not drawn)	-	-	-	-	-	-	.	.
Nc1ncc(-c2ccc([N+](=O)[O-])cc2)cn1	-	-	105	-	-	-	-	41
CN(CCO)C1=NS(=O)(=O)c2cc([N+](=O)[O-])ccc21	-	-	95	-	-	-	66	94
CC1(C)OC(=O)C(=NNc2ccc(O)cc2)C(=O)O1	-	-	82	-	-	-	-	24
C[C@H](O)[C@@H]1C(=O)N2CCc3c([nH]c4cccc(-c5ccccc5)c34)[C@@H]2C[C@@H]1N(C)C(=O)c1ccco1	.	-	.	.	.	-	.	.
O=C1CN(S(=O)(=O)c2ccc([N+](=O)[O-])cc2)CC(=O)N1	-	-	77	-	-	-	-	66
Cn1cc(/C=N\O)nc2c(=O)n(-c3ccccc3)c(=O)nc1-2	-	-	78	-	-	-	68	89
CCOC(=O)c1[nH]c2ccccc2c1NC(=O)NC(C)C	-	-	-	-	-	-	.	.
Cc1noc(C)c1C(=O)N(C)Cc1ccccc1	-	-	-	-	-	-	.	.
N#Cc1cc([N+](=O)[O-])cnc1N(CCO)CCO	-	-	82	-	-	-	-	22
CC(C)(C)C1CCC(C(=O)Nc2ccc(N3CCOCC3)cc2N2CCOCC2)CC1 (stereo not drawn)	-	-	-	.	-	-	.	.
COC(=O)CNC(c1ccccc1)c1cc(Br)ccc1NC(=O)OCc1ccccc1 (stereo not drawn)	-	-	-	-	-	-	.	.
O=C(N/N=C\c1cn[nH]c1-c1ccccc1)c1ccc([N+](=O)[O-])cc1	-	-	-	-	-	-	.	.
CCN(C(=O)CN1C(=O)c2ccc([N+](=O)[O-])cc2C1=O)C1CCS(=O)(=O)C1 (stereo not drawn)	-	-	90	.	-	-	64	74
COc1ccc(C(=O)Nc2ccccc2N2CCCC2)cc1S(=O)(=O)N1CCOCC1	-	-	-	.	-	-	.	.
Cc1noc(C)c1CS(=O)(=O)c1ccc([N+](=O)[O-])cc1	-	-	107	-	-	-	58	58
O=C1C(N2CCOCC2)=C(n2nnc3ccccc32)C(=O)c2ccccc21	-	-	189	-	-	-	-	75
Nc1[nH]c(C(=O)c2ccccc2)c(-c2ccc(Cl)cc2)c1C(=O)c1c[nH]c2cc(F)ccc12	.	-	.	.	.	-	.	.
